Experimental data reported in ChEMBL document CHEMBL3774324, “iPSC Neuronal Assay Identifies Amaryllidaceae Pharmacophore with Multiple Effects against Herpesvirus Infections” (ACS Med Chem Lett, 2016).
The source made the active and inactive calls. No cut-off for these calls is given here.

How the values were obtained:
Human alphaherpesvirus 1 [1] = experiment: Antiviral activity against HSV1 KOS ATCC VR1493 infected in African green monkey Vero cells assessed as reduction in EGFP-positive cells at 10 uM treated at 2 hrs post infection measured 24 hrs post infection by flow cytometric analysis relative to control; assay type: functional
In short: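 Vero cells infected with EGFP-expressing HSV-1 at MOI 1, then given medium with 10 μM test agent (DMSO vehicle) at 2 hpi. Percentage of EGFP+ cells read by flow cytometry at 24 hpi against untreated infected cultures. Mean of three independent experiments, SD.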

Human alphaherpesvirus 1 [2] = experiment: Antiviral activity against HSV1 KOS ATCC VR1493 infected in African green monkey Vero cells assessed as reduction in virus yield at 10 uM treated at 2 hrs post infection measured 48 hrs post infection by flow cytometric analysis relative to control; assay type: functional, organism-based
Human alphaherpesvirus 1 [3] = experiment: Antiviral activity against HSV1 KOS ATCC VR1493 infected in human iPSC cells assessed as viral DNA replication at 10 uM measured 24 hrs post infection by FISH analysis; assay type: functional, organism-based
In short: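 HSV-1-infected iPSC-neurons (MOI 0.3), treated with 10 μM at 2 hpi. Fluorescent in situ hybridisation with HSV-1 DNA probe to detect viral DNA replication at 24 hpi.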

Human alphaherpesvirus 1 [4] = experiment: Antiviral activity against HSV1 KOS ATCC VR1493 infected in human iPSC cells assessed as reduction in virus yield at 10 uM treated at 2 hrs post infection measured 48 hrs post infection by flow cytometric analysis relative to control; assay type: functional, organism-based
Human alphaherpesvirus 1 [5] = experiment: Antiviral activity against HSV1 KOS ATCC VR1493 infected in human iPSC cells assessed as reduction in EGFP-positive cells at 10 uM treated at 2 hrs post infection measured 24 hrs post infection by flow cytometric analysis relative to control; assay type: functional
In short: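 Human iPSC-derived neurons infected with engineered EGFP HSV-1 at MOI 0.3 and treated with 10 μM at 2 hpi (DMSO vehicle). Percentage of EGFP+ cells measured by flow cytometry at 24 hpi relative to untreated infected cultures. Average of three independent experiments, SD.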

[6] = Cytotoxicity against human ARPE19 cells assessed as cell viability at 0.1 to 50 uM after 24 to 48 hrs by live/dead fixable viability dye-based flow cytometric analysis; settings: arpe-19, 50 µM
Human alphaherpesvirus 1 [7] = experiment: Antiviral activity against HSV1 KOS ATCC VR1493 infected in human iPSC cells assessed as reduction in expression of ICP4 gene at 10 uM measured 24 hrs post infection by RT-qPCR analysis; assay type: functional, organism-based
In short: (§1)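 iPSC-neurons infected with HSV-1 (MOI 0.3) and treated with 10 μM at 2 hpi. RT-qPCR of ICP4 and viral DNA polymerase transcripts at 24 hpi.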

Human alphaherpesvirus 1 [8] = experiment: Induction of sodium butyrate-induced reactivation of HSV1 KOS ATCC VR1493 infected in human iPSC cells assessed as decrease in EGFP MFI at 10 uM measured after 5 days of withdrawal in presence of IFN-alpha relative to 5BVdU/IFN-alpha-treated cells; assay type: functional
Human alphaherpesvirus 1 [9] = experiment: Induction of sodium butyrate-induced reactivation of HSV1 KOS ATCC VR1493 infected in human iPSC cells assessed as increase in EGFP-positive cells at 10 uM measured after 5 days of withdrawal by flow cytometric analysis relative to 5BVdU/IFN-alpha-treated cells; assay type: functional
Human alphaherpesvirus 1 [10] = experiment: Induction of sodium butyrate-induced reactivation of HSV1 KOS ATCC VR1493 infected in human iPSC cells assessed as decrease in EGFP MFI at 10 uM measured after 5 days of withdrawal relative to 5BVdU/IFN-alpha-treated cells; assay type: functional
[11] = Cytotoxicity against human iPSC cells assessed as cell viability at 0.1 to 50 uM after 24 to 48 hrs by live/dead fixable viability dye-based flow cytometric analysis
In short: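 Viability of iPSC-neurons exposed to test agent over 100 nM to 50 μM.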

Human alphaherpesvirus 1 [12] = experiment: Induction of sodium butyrate-induced reactivation of HSV1 KOS ATCC VR1493 infected in human iPSC cells assessed as increase in EGFP-positive cells at 10 uM measured after 5 days of withdrawal in presence of IFN-alpha by flow cytometric analysis relative to 5BVdU/[…]-treated cells; assay type: functional
Human alphaherpesvirus 3 [13] = experiment: Antiviral activity against VZV infected in human ARPE19 cells treated at 2 hrs post infection measured 48 hrs post infection by luciferase assay; assay type: functional, organism-based; settings: Human alphaherpesvirus 3, ARPE-19
In short: (§2)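 ARPE-19 retinal pigment epithelial cells infected with VZV carrying luciferase under the late ORF9 promoter at 1000 PFU/well. Compound added 2 hpi. Luciferase counts per second read at 48 hpi.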

Human alphaherpesvirus 1 [14] = experiment: Antiviral activity against HSV1 KOS ATCC VR1493 infected in human iPSC cells assessed as reduction in expression of DNA polymerase gene at 10 uM measured 24 hrs post infection by RT-qPCR analysis; assay type: functional, organism-based; in short: as §1
Human alphaherpesvirus 1 [15] = experiment: Induction of sodium butyrate-induced reactivation of HSV1 KOS ATCC VR1493 infected in human iPSC cells assessed as reduction in EGFP/RFP-positive cells at 10 uM measured after 5 days of withdrawal in presence of IFN-alpha by flow cytometric analysis relative to 5BVdU/[…]-treated cells; assay type: functional, organism-based
Human alphaherpesvirus 3 [16] = experiment: Antiviral activity against VZV infected in human ARPE19 cells at 10 uM treated at 2 hrs post infection measured 48 hrs post infection by luciferase assay relative to control; assay type: functional; in short: as §2
Human alphaherpesvirus 1 [17] = experiment: Induction of sodium butyrate-induced reactivation of HSV1 KOS ATCC VR1493 infected in human iPSC cells assessed as decrease in EGFP/RFP MFI at 10 uM measured after 5 days of withdrawal in presence of IFN-alpha relative to 5BVdU/IFN-alpha-treated cells; assay type: functional, organism-based
Human alphaherpesvirus 1 [18] = experiment: Induction of sodium butyrate-induced reactivation of HSV1 KOS ATCC VR1493 infected in human iPSC cells assessed as decrease in EGFP/RFP MFI at 10 uM measured after 5 days of withdrawal relative to 5BVdU/IFN-alpha-treated cells; assay type: functional, organism-based
Human alphaherpesvirus 1 [19] = experiment: Induction of sodium butyrate-induced reactivation of HSV1 KOS ATCC VR1493 infected in human iPSC cells assessed as reduction in EGFP/RFP-positive cells at 10 uM measured after 5 days of withdrawal by flow cytometric analysis relative to 5BVdU/[…]-treated cells; assay type: functional, organism-based
Human alphaherpesvirus 1 [20] = experiment: Antiviral activity against HSV1 KOS ATCC VR1493 infected in human iPSC-derived neurons assessed as reduction in EGFP-positive cells treated at 2 hrs post infection measured 24 hrs post infection by flow cytometric analysis; settings: Human alphaherpesvirus 1, KOS ATCC VR1493, iPSC-derived neurons
Human alphaherpesvirus 1 [21] = experiment: Antiviral activity against HSV1 KOS ATCC VR1493 infected in human iPSC cells assessed as reduction in viral DNA copy at 10 uM measured 24 hrs post infection by RT-qPCR analysis relative to control; assay type: functional
In short: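 iPSC-neurons infected with HSV-1 (MOI 0.3) and treated with 10 μM at 2 hpi. DNA extracted at 24 hpi. Viral DNA copy number measured by qPCR relative to infected untreated cells.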

Human alphaherpesvirus 1 [22] = experiment: Antiviral activity against HSV1 KOS ATCC VR1493 infected in human iPSC cells assessed as reduction in expression of ICP4 at 10 uM measured 24 hrs post infection by western blot analysis; assay type: functional, organism-based
Human alphaherpesvirus 1 [23] = experiment: Antiviral activity against HSV1 KOS ATCC VR1493 infected in human iPSC cells assessed as reduction in expression of ICP4 at 50 uM measured 24 hrs post infection by western blot analysis; assay type: functional, organism-based
Human alphaherpesvirus 1 [24] = experiment: Antiviral activity against HSV1 KOS ATCC VR1493 infected in human iPSC cells assessed as reduction in expression of DNA polymerase gene at 50 uM measured 24 hrs post infection by RT-qPCR analysis; assay type: functional, organism-based
In short: (§3)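 Human iPSC-derived neurons were infected with engineered HSV-1 at MOI 0.3 and treated 2 hpi (DMSO vehicle). RNA was taken 24 hpi, and viral ICP4 and viral DNA polymerase transcripts were quantified by RT-qPCR relative to infected untreated cells.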

Human alphaherpesvirus 1 [25] = experiment: Antiviral activity against HSV1 KOS ATCC VR1493 infected in human iPSC cells assessed as reduction in expression of ICP4 gene at 50 uM measured 24 hrs post infection by RT-qPCR analysis; assay type: functional, organism-based; in short: as §3
Human alphaherpesvirus 1 [26] = experiment: Antiviral activity against HSV1 KOS ATCC VR1493 infected in African green monkey Vero cells assessed as viral titre at 50 uM treated at 2 hrs post infection measured 48 hrs post infection by […] relative to control; assay type: functional
Human alphaherpesvirus 1 [27] = experiment: Antiviral activity against HSV1 KOS ATCC VR1493 infected in human iPSC cells assessed as viral DNA replication at 50 uM measured 24 hrs post infection by FISH analysis; assay type: functional, organism-based
In short: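 iPSC-derived neurons were infected with engineered HSV-1 at MOI 0.3 and given drug 2 hpi. Viral DNA replication was scored by fluorescent in situ hybridization with an HSV-1 DNA probe, counting hybridizing signals.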

## O=C1N[C@H]2[C@H](O)[C@@H](O)[C@@H](O)C[C@@H]2c2cc3c(cc21)OCO3
Human alphaherpesvirus 1 [1]
  Activity: inactive
Human alphaherpesvirus 1 [2]
  Activity: inactive
Human alphaherpesvirus 1 [3]
  Activity: inactive

## O=C1N[C@@H]2C(=C[C@H](O)[C@@H](O)[C@H]2O)c2cc3c(c(O)c21)OCO3 [NARCICLASINE]
Human alphaherpesvirus 1 [1]
  fold change (FC): 10.6
Human alphaherpesvirus 1 [4]
  Activity: Active
Human alphaherpesvirus 1 [5]
  fold change (FC): 69
Human alphaherpesvirus 1 [2]
  Activity: Active
Human alphaherpesvirus 1 [3]
  Activity: Active

## O=C1N[C@H]2[C@H](O)[C@H](O)[C@@H](O)C[C@@H]2c2cc3c(cc21)OCO3
[6]
  Activity: Non-toxic
Human alphaherpesvirus 1 [7]
  Activity: Active
Human alphaherpesvirus 1 [8]
  fold change (FC): 2.5
Human alphaherpesvirus 1 [1]
  fold change (FC): 19.6
Human alphaherpesvirus 1 [9]
  fold change (FC): 2.9
Human alphaherpesvirus 1 [10]
  fold change (FC): 1.6
[11]
  Activity: Non-toxic
Human alphaherpesvirus 1 [12]
  fold change (FC): 2.1
Human alphaherpesvirus 3 [13]
  EC50: 150 nM
Human alphaherpesvirus 1 [4]
  Activity: Active
Human alphaherpesvirus 1 [5]
  fold change (FC): 28
Human alphaherpesvirus 1 [14]
  Activity: Active
Human alphaherpesvirus 1 [15]
  Activity: Active
Human alphaherpesvirus 3 [16]
  fold change (FC): 220
Human alphaherpesvirus 1 [17]
  Activity: Active
Human alphaherpesvirus 1 [18]
  Activity: Active
Human alphaherpesvirus 1 [19]
  Activity: Active
Human alphaherpesvirus 1 [20]
  EC50: 100 nM
Human alphaherpesvirus 1 [2]
  Activity: Active
Human alphaherpesvirus 1 [3]
  Activity: Active
Human alphaherpesvirus 1 [21]
  fold change (FC): >1800
Human alphaherpesvirus 1 [22]
  Activity: Active

## Nc1nc2c(ncn2COCCO)c(=O)[nH]1 [ACYCLOVIR]
[6]
  Activity: Non-toxic
Human alphaherpesvirus 1 [23]
  Activity: Active
Human alphaherpesvirus 1 [24]
  Activity: Active
Human alphaherpesvirus 1 [25]
  Activity: Active
Human alphaherpesvirus 1 [26]
  Activity: 33.3 PFU/ml
[11]
  Activity: Non-toxic
Human alphaherpesvirus 1 [20]
  EC50: 70 nM
Human alphaherpesvirus 1 [27]
  Activity: Active

## O=C1N[C@H]2[C@H](O)C[C@@H](O)C[C@@H]2c2cc3c(cc21)OCO3
Human alphaherpesvirus 1 [1]
  Activity: inactive
Human alphaherpesvirus 1 [2]
  Activity: inactive
Human alphaherpesvirus 1 [3]
  Activity: inactive

## O=C1N[C@H]2[C@H](O)[C@H](O)[C@@H](O)[C@H](O)[C@@H]2c2cc3c(c(O)c21)OCO3 [PANCRATISTATIN]
Human alphaherpesvirus 1 [1]
  fold change (FC): 8.3
Human alphaherpesvirus 1 [4]
  Activity: Active
Human alphaherpesvirus 1 [5]
  fold change (FC): 62
Human alphaherpesvirus 1 [2]
  Activity: Active
Human alphaherpesvirus 1 [3]
  Activity: Active

## COC(=O)N[C@H]1C(=O)C[C@@H](O)C[C@@H]1c1ccc2c(c1)OCO2
Human alphaherpesvirus 1 [1]
  Activity: inactive
Human alphaherpesvirus 1 [2]
  Activity: inactive
Human alphaherpesvirus 1 [3]
  Activity: inactive
